From ChEMBL document CHEMBL1138305, “Novel substituted (Z)-2-(N-benzylindol-3-ylmethylene)quinuclidin-3-one and (Z)-(+/-)-2-(N-benzylindol-3-ylmethylene)quinuclidin-3-ol derivatives as potent thermal sensitizing agents” (2007) come the findings set out here.

In test [1] the test system is HT-29. Nature of the test: Cell survival of human HT29 cells at 150 uM after 2 hrs. The test is classed as functional. The following applies: HT-29, 2 h, read-out: Survival.
For test [2], the system named is HT-29. The test is described as follows: Growth inhibition of HT29 cells assessed as relative survival at 150 uM after 2 hrs relative to control. The test is classed as functional, Homo sapiens. The essentials: (§1)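 HT-29 colon carcinoma cells were exposed to drug for 2 h at 41°C, with DMSO as vehicle. Drug was then washed off and cells grown 14 days in fresh medium. Colonies of more than 50 cells were stained with crystal violet and counted. Survival was corrected for plating efficiency (vehicle, 2 h, 37°C) and for 2 h drug exposure at 37°C; vehicle at 41°C was set to 1.0. Student's t test.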

Test [3] has as its system HT-29. The test is described as follows: Growth inhibition of HT29 cells assessed as relative survival at 50 uM after 2 hrs relative to control. The test is classed as functional, Homo sapiens. The method, boiled down:
as §1

In test [4] the test system is HT-29. Nature of the test: Growth inhibition of HT29 cells at 50 uM after 2 hrs. The test is classed as functional. Conditions: Homo sapiens, HT-29, 2 h. The method, boiled down: as §1

In the case of `Cc1ccc(Cn2cc(/C=C3/C(O)C4CCN3CC4)c3cc(Br)ccc32)cc1` (configuration not stated), the viability at 150 µM in the test with HT-29 [1] was above 70%. For the same compound, the Survival in the test with HT-29 [2] is reported as 0.78.

Take `COc1ccc(Cn2cc(/C=C3/C(=O)C4CCN3CC4)c3cc(Br)ccc32)cc1`: the viability at 150 µM in the test on HT-29 [1] is above 70%. Moreover, in the test with HT-29 [2], the Survival is listed as 0.86.

Turning to `O=C1/C(=C/c2cn(Cc3ccccc3)c3ccccc23)N2CCC1CC2`, in the test with HT-29 [2], the Survival is recorded as 0.5.

As to `OC1/C(=C/c2cn(Cc3ccccc3Br)c3ccc(Br)cc23)N2CCC1CC2` (configuration not stated), the viability at 150 µM in the test with HT-29 [1] was above 70%. In the test with HT-29 [2], the Survival was 0.58.

For `OC1/C(=C/c2cn(Cc3ccccc3)c3ccccc23)N2CCC1CC2` (racemic), the results for the Survival with HT-29 [3] and in the test with HT-29 [2] were 1 and 0.06, respectively. The same compound showed an inhibition at 50 µM with HT-29 [4] of 93%.

Regarding `O=C1/C(=C/c2cn(Cc3ccccc3Br)c3ccc(Br)cc23)N2CCC1CC2`, in the test on HT-29 [1], the viability at 150 µM was above 70%. In addition, the Survival in the test with HT-29 [2] was 0.96.

Regarding `OC1/C(=C/c2cn(Cc3ccc(Cl)cc3)c3ccccc23)N2CCC1CC2` (configuration not stated), in the test on HT-29 [1], the viability at 150 µM was below 70%. For the same compound, the Survival in the test on HT-29 [3] came to 0.07.

For the compound `Cc1ccc(Cn2cc(/C=C3/C(O)C4CCN3CC4)c3cc(C)ccc32)cc1` (configuration not stated), in the test with HT-29 [1], the viability at 150 µM was below 70%. The Survival in the test with HT-29 [3] amounted to 0.59.

Consider `O=C1/C(=C/c2cn(Cc3ccc(Cl)cc3)c3ccccc23)N2CCC1CC2`, for which, in the test with HT-29 [1], the viability at 150 µM was above 70%. The Survival in the test with HT-29 [2] worked out at 0.56.

In the case of `O=C1/C(=C/c2cn(Cc3ccc(Cl)cc3)c3ccc(Br)cc23)N2CCC1CC2`, the viability at 150 µM in the test with HT-29 [1] was above 70%. In the test with HT-29 [2], the Survival was 1.

As to `COc1ccc2c(c1)c(/C=C1/C(O)C3CCN1CC3)cn2Cc1ccccc1` (configuration not stated), in the test on HT-29 [1], the viability at 150 µM is below 70%. Moreover, in the test with HT-29 [3], the Survival is given as 0.76.

For the compound `Cc1ccc(Cn2cc(/C=C3/C(=O)C4CCN3CC4)c3ccccc32)cc1`, the viability at 150 µM with HT-29 [1] was above 70%. Further, the Survival in the test with HT-29 [2] is on record as 1.

`Cc1ccc2c(c1)c(/C=C1/C(O)C3CCN1CC3)cn2Cc1ccccc1` (configuration not stated): the viability at 150 µM in the test on HT-29 [1] was above 70%. Further, the Survival in the test with HT-29 [2] was determined as 1.

With `Cc1ccc2c(c1)c(/C=C1/C(=O)C3CCN1CC3)cn2Cc1ccccc1`, the viability at 150 µM with HT-29 [1] is above 70%. Besides, the Survival with HT-29 [2] is listed as 0.98.

Take `O=C1/C(=C/c2cn(Cc3ccc(F)cc3)c3ccccc23)N2CCC1CC2`: the viability at 150 µM with HT-29 [1] is above 70%. In addition, in the test with HT-29 [2], the Survival was 0.71.

For `O=C1/C(=C/c2cn(Cc3ccc(F)cc3)c3ccc(Br)cc23)N2CCC1CC2`, the viability at 150 µM in the test with HT-29 [1] was above 70%. Moreover, the Survival in the test on HT-29 [2] amounted to 0.81.

Take `Cc1ccc(Cn2cc(/C=C3/C(O)C4CCN3CC4)c3ccccc32)cc1` (configuration not stated): the viability at 150 µM in the test on HT-29 [1] is below 70%. In the test with HT-29 [3], the Survival came to 0.59.

On to `OC1/C(=C/c2cn(Cc3ccc(Cl)cc3)c3ccc(Br)cc23)N2CCC1CC2` (configuration not stated), for which, in the test with HT-29 [1], the viability at 150 µM is above 70%. Also, in the test with HT-29 [2], the Survival amounted to 0.9.

Take `O=C1/C(=C/c2cn(Cc3ccccc3)c3ccc(Br)cc23)N2CCC1CC2`: the viability at 150 µM in the test on HT-29 [1] is above 70%. Further, the Survival in the test with HT-29 [2] was 1.

In the case of `OC1/C(=C/c2cn(Cc3ccccc3)c3ccc(Br)cc23)N2CCC1CC2` (configuration not stated), the viability at 150 µM with HT-29 [1] is above 70%. Moreover, the Survival in the test with HT-29 [2] amounted to 0.59.

`OC1/C(=C/c2cn(Cc3ccc(F)cc3)c3ccccc23)N2CCC1CC2` (configuration not stated): the viability at 150 µM in the test on HT-29 [1] is below 70%. Further, the Survival with HT-29 [3] turned out to be 0.7.

Regarding `Cc1ccc(Cn2cc(/C=C3/C(=O)C4CCN3CC4)c3cc(Br)ccc32)cc1`, in the test on HT-29 [1], the viability at 150 µM is above 70%. For the same compound, the Survival in the test on HT-29 [2] worked out at 1.

Consider `COc1ccc(Cn2cc(/C=C3/C(O)C4CCN3CC4)c3cc(Br)ccc32)cc1` (configuration not stated), for which the viability at 150 µM with HT-29 [1] is above 70%. Besides, the Survival in the test with HT-29 [2] was determined as 0.61.

Take `COc1ccc2c(c1)c(/C=C1/C(=O)C3CCN1CC3)cn2Cc1ccccc1`: the viability at 150 µM with HT-29 [1] is above 70%. In addition, in the test on HT-29 [2], the Survival is given as 0.75.

Regarding `OC1/C(=C/c2cn(Cc3ccc(F)cc3)c3ccc(Br)cc23)N2CCC1CC2` (configuration not stated), the viability at 150 µM in the test on HT-29 [1] was above 70%. Further, the Survival in the test with HT-29 [2] worked out at 0.52.

Regarding `Cc1ccc(Cn2cc(/C=C3/C(=O)C4CCN3CC4)c3cc(C)ccc32)cc1`, the viability at 150 µM in the test with HT-29 [1] is above 70%. Besides, in the test on HT-29 [2], the Survival amounted to 1.
